Source: ChEMBL document CHEMBL4033757, “Efficient Divergent Synthesis of New Immunostimulant 4″-Modified α-Galactosylceramide Analogues” (ACS Med Chem Lett, 2017)
Calls of active or inactive are those of the source.

Key:
[1] = tested on: Mus musculus; experiment: Immunostimulatory activity in C57BL/6 mouse assessed as induction of IFNgamma levels in serum at 2.0 x 10^-4 […], ip measured after 16 hrs by ELISA; assay type: functional, organism-based
How it was run: (§1)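 C57BL/6 mice dosed intraperitoneally with 5 μg glycolipid per animal (stated as 2.0 × 10–4 […]). Serum collected and cytokines quantified by ELISA: IFN-γ at 16 h post-injection, IL-4 at 4 h post-injection.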

[2] = tested on: iNKT; experiment: Immunostimulatory activity in human iNKT cells cocultured with HeLa CD1d cells assessed as induction of IFNgamma levels at 0.01 to 1 nM after 24 hrs by ELISA; assay type: functional, cell-based
How it was run: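 Human iNKT cells cocultured with HeLa cells expressing CD1d plus glycolipid at varying concentrations. After 24 h incubation, IFN-γ in the culture measured by ELISA.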

[3] = tested on: Mus musculus; experiment: Immunostimulatory activity in C57BL/6 mouse assessed as induction of IL-4 levels in serum at 2.0 x 10^-4 […], ip measured after 4 hrs by ELISA; assay type: functional, organism-based; how it was run: as §1

Measured: Activity

CCCCCCCCCCCCCCCCCCCCCCCCCC(=O)N[C@@H](CO[C@H]1O[C@H](CO)[C@H](OC)[C@H](O)[C@H]1O)[C@H](O)[C@H](O)CCCCCCCCCCCCCC
active: all assays above

CCCCCCCCCCCCCCCCCCCCCCCCCC(=O)N[C@@H](CO[C@H]1O[C@H](CO)[C@@H](NC(=O)Nc2cccc3ccccc23)[C@H](O)[C@H]1O)[C@H](O)[C@H](O)CCCCCCCCCCCCCC
active: all assays above

CCCCCCCCCCCCCCCCCCCCCCCCCC(=O)N[C@@H](CO[C@H]1O[C@H](CO)[C@H](O)[C@H](O)[C@H]1O)[C@H](O)[C@H](O)CCCCCCCCCCCCCC
active: all assays above

CCCCCCCCCCCCCCCCCCCCCCCCCC(=O)N[C@@H](CO[C@H]1O[C@H](CO)[C@H](OCc2ccc(Cl)cc2)[C@H](O)[C@H]1O)[C@H](O)[C@H](O)CCCCCCCCCCCCCC
active: all assays above

C=C1[C@@H](CO)O[C@H](OC[C@H](NC(=O)CCCCCCCCCCCCCCCCCCCCCCCCC)[C@H](O)[C@H](O)CCCCCCCCCCCCCC)[C@H](O)[C@H]1O
active: all assays above

CCCCCCCCCCCCCCCCCCCCCCCCCC(=O)N[C@@H](CO[C@H]1O[C@H](CO)[C@H](OC(=O)Nc2cccc3ccccc23)[C@H](O)[C@H]1O)[C@H](O)[C@H](O)CCCCCCCCCCCCCC
active: all assays above
